A short description of assay [1]: Cytotoxicity against human Hep3B cells after 48 hrs by alamar blue assay. The format is functional, cell-based, Hep 3B2. The essentials:
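HEP3B cells in EMEM with 10% heat-inactivated FBS, 2 mmol/L L-glutamine, penicillin/streptomycin, 37 °C, 5% CO2, used in exponential growth. Exposed 48 h to 1.6–50 µM of each analog. Alamar blue then added for a further 6 h at 37 °C and fluorescence read. Growth given as % treated/control; IC50 is the concentration giving 50% reduction of cell number versus untreated controls.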
In general terms: Resazurin is reduced to fluorescent resorufin, in cell work by metabolically active cells.

The nature of assay [2]: Upregulation of unfolded protein response-related DDIT3 gene expression in human Hep3B cells at 10 uM after 1 hr by RT-PCR analysis relative to control. It counts as functional, cell-based. Particulars: Hep 3B2. In short, it runs like this:
(§1)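 HEP3B cells treated 1 h with 10 µM analogue, compared with untreated cells. Gene expression measured by real-time PCR with SYBR chemistry and gene-specific primer pairs, triplicate wells, GAPDH as endogenous control. Analysed by the comparative Ct method and expressed as fold induction over untreated control (n = 3, SD). Significance set at p <0.05.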

A short description of assay [3]: Upregulation of unfolded protein response-related ATF4 gene expression in human Hep3B cells at 10 uM after 1 hr by RT-PCR analysis relative to control. It counts as functional, cell-based. Particulars: Hep 3B2. The essentials:
as §1

In assay [4] the target is T1, Eukaryotic translation initiation factor 2-alpha kinase 3 (Homo sapiens) (UniProt Q9NZJ5).
T1 sequence (whole entry): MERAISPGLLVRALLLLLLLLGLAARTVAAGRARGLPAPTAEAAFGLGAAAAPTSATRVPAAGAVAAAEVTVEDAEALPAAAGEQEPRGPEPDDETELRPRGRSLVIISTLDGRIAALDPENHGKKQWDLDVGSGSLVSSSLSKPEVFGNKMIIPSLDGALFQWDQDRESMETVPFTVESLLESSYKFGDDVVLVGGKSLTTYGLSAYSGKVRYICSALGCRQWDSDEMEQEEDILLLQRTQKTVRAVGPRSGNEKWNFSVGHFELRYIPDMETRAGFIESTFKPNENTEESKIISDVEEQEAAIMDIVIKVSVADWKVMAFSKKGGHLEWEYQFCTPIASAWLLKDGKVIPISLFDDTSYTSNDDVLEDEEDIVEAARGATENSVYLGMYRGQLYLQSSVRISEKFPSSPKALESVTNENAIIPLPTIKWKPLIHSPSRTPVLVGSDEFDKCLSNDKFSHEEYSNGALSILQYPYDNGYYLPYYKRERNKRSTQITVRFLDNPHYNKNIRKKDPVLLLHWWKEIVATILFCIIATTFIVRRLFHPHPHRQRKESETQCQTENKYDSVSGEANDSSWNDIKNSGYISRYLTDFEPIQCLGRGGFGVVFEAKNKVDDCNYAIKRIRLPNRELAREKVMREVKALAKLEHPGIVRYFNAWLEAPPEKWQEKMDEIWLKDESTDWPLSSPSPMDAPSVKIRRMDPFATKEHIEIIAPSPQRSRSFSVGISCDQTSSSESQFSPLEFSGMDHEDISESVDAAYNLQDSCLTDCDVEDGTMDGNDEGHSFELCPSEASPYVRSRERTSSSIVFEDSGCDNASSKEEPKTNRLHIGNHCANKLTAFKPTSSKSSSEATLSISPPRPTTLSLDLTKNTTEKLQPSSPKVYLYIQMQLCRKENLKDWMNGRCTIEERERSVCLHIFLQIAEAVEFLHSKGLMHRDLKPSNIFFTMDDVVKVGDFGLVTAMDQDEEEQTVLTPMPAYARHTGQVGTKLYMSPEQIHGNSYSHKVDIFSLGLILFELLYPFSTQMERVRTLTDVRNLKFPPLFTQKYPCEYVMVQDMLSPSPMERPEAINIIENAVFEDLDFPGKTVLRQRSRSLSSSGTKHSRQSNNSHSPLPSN
The assay is described as follows: Induction of PERK-mediated phosphorylation of eIF2alpha in human Hep3B cells at 2 to 10 uM after 1 to 6 hrs by Western blot analysis. The format is cell-based. Particulars: Hep 3B2. (In western blotting, separated proteins are transferred to a membrane and probed.)

The nature of assay [5]: Upregulation of unfolded protein response-related HSPA1A gene expression in human Hep3B cells at 10 uM after 1 hr by RT-PCR analysis relative to control. Particulars: Hep 3B2. The format is functional, cell-based. The essentials:
as §1

The nature of assay [6]: Upregulation of unfolded protein response-related GADD34 gene expression in human Hep3B cells at 10 uM after 1 hr by RT-PCR analysis. Particulars: Hep 3B2. It counts as functional, cell-based. In short, it runs like this:
as §1

Assay [7] is described as follows: Upregulation of unfolded protein response-related TRIB3 gene expression in human Hep3B cells at 10 uM after 1 hr by RT-PCR analysis. Particulars: Hep 3B2. The format is functional, cell-based. In short, it runs like this: as §1
Assay [8] relates to Hep 3B2. The assay is described as follows: Effect on stress-inducible CDKN1A gene expression in human Hep3B cells at 1 to 50 uM after 1 hr by RT-PCR analysis. It counts as functional, cell-based.
Assay [9] concerns Hep 3B2. The assay is described as follows: Effect on stress-inducible […] gene expression in human Hep3B cells at 1 to 50 uM after 1 hr by RT-PCR analysis. It counts as functional, cell-based.
The test system of assay [10] is Hep 3B2. Nature of the assay: Effect on stress-inducible CHEK1 gene expression in human Hep3B cells at 1 to 50 uM after 1 hr by RT-PCR analysis. It counts as functional, cell-based.
The subject of assay [11] is Hep 3B2. Nature of the assay: Effect on stress-inducible BRCA1 gene expression in human Hep3B cells at 1 to 50 uM after 1 hr by RT-PCR analysis. It counts as functional, cell-based.
Assay [12] has as its system Hep 3B2. The assay is described as follows: Effect on stress-inducible MDM2 gene expression in human Hep3B cells at 1 to 50 uM after 1 hr by RT-PCR analysis. It counts as functional, cell-based.
The test system of assay [13] is Hep 3B2. The assay is described as follows: Effect on stress-inducible GADD45B gene expression in human Hep3B cells at 1 to 50 uM after 1 hr by RT-PCR analysis. It counts as functional, cell-based.
Assay [14] deals with T1, Eukaryotic translation initiation factor 2-alpha kinase 3 (Homo sapiens). The assay is described as follows: Induction of PERK-mediated phosphorylation of eIF2alpha in human Hep3B cells at 50 uM after 1 hr by Western blot analysis. It counts as cell-based. Particulars: Hep 3B2.

Activity calls are given as the source filed them. The rule behind the calls is not given here.

On to `O=C1C(SCCO)=C(SCCO)C(=O)N1c1ccccc1F`, for which it took 9 µM to reach half-maximal inhibition in assay [1] (IC50).
For the compound `COc1cc(OC)cc(N2C(=O)C(SCCO)=C(SCCO)C2=O)c1`, it took 9 µM to reach half-maximal inhibition in assay [1] (IC50).
On the same count and under the same terms, the same measure for `O=C1C(SCCO)=C(SCCO)C(=O)N1c1ccc(F)cc1`: 9 µM; for `O=C1C(SCCO)=C(SCCO)C(=O)N1c1cccc2ccccc12`: 4 µM.
With `O=C1C(SCCO)=C(SCCO)C(=O)N1c1ccccc1`, half-maximal inhibition in assay [1] (IC50) required 70 µM. Also, the fold change (FC) in [2] and in assay [3] was 2 in each case.
For the compound `O=C1C(SCCO)=C(SCCO)C(=O)N1Cc1cccc(Cl)c1`, in assay [1], the IC50 (as a rule, the concentration that inhibits the measured activity by half) worked out at 2.5 µM.
As to `CN(C)c1ccc(N2C(=O)C(SCCO)=C(SCCO)C2=O)cc1`, the IC50 in assay [1] turned out to be 9 µM.
For `CC(=O)Nc1ccc(N2C(=O)C(SCCO)=C(SCCO)C2=O)cc1`, the IC50 in assay [1] was greater than 100 µM. Also, the fold change (FC) in assay [2] and in assay [3] was 2 each time. Besides, the result in [4] was inactive.
As for `O=C1C(SCCO)=C(SCCO)C(=O)N1c1ccccc1I`, the concentration for half-maximal inhibition (IC50) in assay [1] was 9 µM.
The same measure, in the same setting: the same measure for `O=C1C(SCCO)=C(SCCO)C(=O)N1c1ccc2cc3ccccc3cc2c1`: 1.8 µM; for `CCCCOc1ccc(N2C(=O)C(SCCO)=C(SCCO)C2=O)cc1`: 5 µM.
For the compound `O=C1C(SCCO)=C(SCCO)C(=O)N1CCc1ccccc1`, in assay [1], inhibition was half-maximal at 2 µM (IC50). The figures for the fold change (FC) in assay [5], in [2] and in [3] were 15.3, 2 and 2, respectively.
The compound `O=C1C(SCCO)=C(SCCO)C(=O)N1Cc1ccccc1` had a half-maximal inhibitory concentration (IC50) in assay [1] of 5 µM.
In assay [1], `Cc1cc(Cl)ccc1N1C(=O)C(SCCO)=C(SCCO)C1=O` yielded an IC50 of 8 µM.
Consider `COc1ccc(-c2ccc(N3C(=O)C(SCCO)=C(SCCO)C3=O)cc2)cc1`, for which it took 3 µM to reach half-maximal inhibition in [1] (IC50).
Regarding `O=C1C(SCCO)=C(SCCO)C(=O)N1c1ccc(-c2ccc([N+](=O)[O-])cc2)cc1`, in [1], the IC50 was found to be 4 µM. Moreover, the fold change (FC) in [5] stood at 17; in assay [2] it was 2; in [3], 2.
In the case of `O=C1C(SCCO)=C(SCCO)C(=O)N1c1ccc(Cl)cc1`, inhibition in assay [1] was half-maximal at 7 µM (IC50).
The same measure, in the same setting: the result for `CC(=O)c1ccc(N2C(=O)C(SCCO)=C(SCCO)C2=O)cc1` reads 10 µM; that for `CCOc1ccc(N2C(=O)C(SCCO)=C(SCCO)C2=O)cc1`, 6 µM.
As to `N#Cc1ccc(N2C(=O)C(SCCO)=C(SCCO)C2=O)cc1`, in assay [1], half-maximal inhibition (IC50) required 9 µM.
In turn, `Cc1cccc(N2C(=O)C(SCCO)=C(SCCO)C2=O)c1` registered an IC50 in assay [1] of 7 µM.
Take `COc1cccc(N2C(=O)C(SCCO)=C(SCCO)C2=O)c1`: in [1], half-maximal inhibition (IC50) was put at 9 µM.
On to `O=C1C(SCCO)=C(SCCO)C(=O)N1c1ccc(-c2ccccc2)cc1`, for which, in assay [1], the IC50 was 0.7 µM. Besides, the result in [6], in assay [7] and in assay [4] was Active. In addition, the outcome in the assay on Hep 3B2 [8], with Hep 3B2 [9], in the assay on Hep 3B2 [10], in the assay with Hep 3B2 [11], with Hep 3B2 [12] and in the assay on Hep 3B2 [13] was inactive. For the same compound, in assay [14], the Activity entry is “Toxic”.
Consider `O=C1C(SCCO)=C(SCCO)C(=O)N1c1ccc(OC(F)(F)F)cc1`, for which half-maximal inhibition in [1] (IC50) required 4 µM.
Still for that read-out and setting: the same measure for `O=C1C(SCCO)=C(SCCO)C(=O)N1CCc1cccc(Cl)c1`: 1 µM; for `O=C1C(SCCO)=C(SCCO)C(=O)N1c1ccc(O)cc1`: greater than 100 µM.
In turn, `O=C1C(SCCO)=C(SCCO)C(=O)N1c1ccc2ccccc2c1` displayed an IC50 in [1] of 3.5 µM.
As for `Cc1ccccc1-c1ccc(N2C(=O)C(SCCO)=C(SCCO)C2=O)cc1C`, the 50% inhibitory concentration (IC50) in assay [1] was 10 µM. Also, the fold change (FC) in assay [2] and in [3] was 2 each time.
For `COc1ccc(N2C(=O)C(SCCO)=C(SCCO)C2=O)cc1`, in [1], inhibition was half-maximal at 6 µM (IC50).
For `O=C1C(SCCO)=C(SCCO)C(=O)N1c1ccc(Oc2ccccc2)cc1`, in assay [1], the IC50 is greater than 100 µM. Besides, the fold change (FC) in assay [2] and in [3] was 2 in each case.

The values are drawn from ChEMBL document CHEMBL1165946, “Development of antiproliferative phenylmaleimides that activate the unfolded protein response” (Bioorg Med Chem, 2010).
